EBV LMP1 NFkB = Epstein-Barr LMP1 NF-kappaB reporter inhibition; LMP1-induced NF-kappaB luciferase reporter cells, luminescence; AID 504558; hit rate 0.69% among 350,000; inhibition, % at 12.5 µM; in the data active = inhibition above about 41%;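 also: 0% = neutral control wells and 100% = reference inhibitor control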
PAX8 reporter = PAX8 transcriptional activity inhibition. AID 652154. hit rate 1.2% among 360,000. inhibition, % at 12.6 µM. RMG-I TPO-luciferase reporter, SteadyGlo, 24 h;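 active = mean replicate inhibition at least 60% with every replicate also reaching 60%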;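 also: luciferase light reporting Pax8 driven TPO promoter activity; plate controls were median of neutral control wells for no effect and mitoxantrone controls for full effect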
EWS-Fli block = blocks EWS/Fli oncoprotein-driven transcription; hit rate 0.67% among 350,000; A673 NR0B1-luciferase reporter, viability-normalised; inhibition, % at 12.6 µM;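 active = mean inhibition of at least 50% after viability correction, with every replicate also passing that limit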;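 also: firefly luciferase signal divided by Alamar Blue viability fluorescence both relative to DMSO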
Shn3 inh set2 = inhibitors of Schnurri-3 3'UTR reporter in osteoblasts; inhibition, % at 12.5 µM; hit rate 0.52% among 360,000; AID 588674; Clone20 osteoblast Shn3 3'UTR firefly luciferase, 24 h;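 active = mean inhibition of at least 75% with every replicate also reaching 75%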;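 also: 0% = median of neutral control wells and 100% = pilot-screen positive control compound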
aSyn UTR inh = MLPCN primary screen, SNCA 5' untranslated region; hit rate 0.82% among 300,000; alpha-synuclein 5'UTR reporter, inhibitor activity; inhibition, % (tested at 7.5 µM); in the data active = inhibition above about 60%;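 also: H4 neuroglioblastoma cells stably carrying SNCA 5'UTR luciferase fusion; 0% = DMSO wells and 100% = positive control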
FN deposit inh = fibronectin deposition inhibition; AH1F fibroblasts, Alexa488-fibronectin deposition fluorescence, overnight; inhibition, % at 12.6 µM; hit rate 0.086% among 350,000; AID 743247;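 active = mean inhibition across replicates of 30% or more, regardless of how many single replicates reach that level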;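 also: positive control wells lacked labelled fibronectin entirely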
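Schedule: 1 h cell adhesion before compound, then overnight fibronectin incubation; test system: AH1F fibroblast monolayer depositing Alexa488-labelled fibronectin into matrix; quantity: 10000 AH1F cells per well; probe or stimulus: fluorescent fibronectin at 24 nM final; signal: fluorescence, ex 485 nm, em 525 nm; evaluation: percent inhibition as loss of matrix-bound fibronectin fluorescence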
DNA binding = binds DNA displacing acridine orange. shares compounds with EWS-Fli block. salmon sperm DNA acridine orange fluorescence polarization. AC35, µM (doses to about 68 µM), without a hit: at the highest dose activity change, negative = DNA binding. hit rate 2% among 640. AID 720586;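 active = fitted curve reaches a 35% signal fall AC35 below twice the sample's top valid tested dose, actives reach about 48 µM in these data; inactive = the rest, including activity in the rising direction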;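 also: lower polarization ratio signals compound binding to DNA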
Starred values were filed as active, the others as inactive; . = no result given. Most compounds without a hit are left out; they make up all but 2.1% or so of the library.

SMILES | EBV LMP1 NFkB | PAX8 reporter | EWS-Fli block | Shn3 inh set2 | aSyn UTR inh | FN deposit inh | DNA binding
COc1ccc(NC(=O)c2cc3ccccc3oc2=O)cc1 | 73* | -8 | 76* | 37 | . | 13 | -11%
COc1ccc(-c2cnc3c(NC=O)cc(-c4ccccc4OC)cn23)cc1OC | . | 100* | 58* | 14 | . | 12 | -5%
O=C(O)CN1C(=O)/C(=C\c2ccccc2OCc2ccc(Cl)cc2Cl)SC1=S | 44* | 2 | 59* | 36 | -58 | -4 | -6%
C(=Cc1c[nH]c2ccccc12)c1ccc2ccccc2n1 | 13 | 49 | 67* | 30 | . | -43 | 9%
Cc1ccc(S(=O)(=O)N(C)C[C@@H]2OCCCC[C@H](C)Oc3ccc(NC(=O)c4ccccc4)cc3C(=O)N([C@H](C)CO)C[C@H]2C)cc1 | . | 15 | 1 | . | . | 5 | .
CCCN1C[C@H](C)[C@@H](OC)CN(C)C(=O)c2cc(NC(=O)c3ccccc3)ccc2OC[C@@H]1C | . | -1 | -1 | . | . | 14 | .
COc1ccc(C=C2CCc3ccccc3C2=O)cc1 | . | -96 | 70* | -26 | . | 2 | 2%
Cc1noc(C)c1NC(=O)NCC[C@H]1CC[C@H](NC(=O)Nc2cccc(Cl)c2)[C@@H](CO)O1 | . | -14 | -11 | . | . | 9 | .
CCCC(=O)N1CC2(CN(C)C2)c2c(n(C)c3cc(OC)ccc23)[C@@H]1CO | . | . | 2 | . | . | . | .
CO[C@@H](CN(C)S(=O)(=O)c1ccccc1)[C@H](C)CN(Cc1ccccc1Cl)[C@@H](C)CO | . | . | 0 | . | . | 0 | .
O=C(NCCc1ccccc1)c1cccnc1 | -10 | -117 | . | -30 | -99 | 7 | .
CC1(C)N=C(N)N=C(N)N1c1ccc(CCCCc2ccccc2)cc1 | 54* | 68* | 57* | 89* | . | -3 | -4%
O=C(NC1CCCC1)C(c1ccccc1)n1c(CSCCOc2ccccc2)nc2ccccc21 (stereo unspecified) | . | -11 | 60* | . | . | -2 | 2%
COc1ccccc1C(=O)NCCNc1nc2cc(C)cc(C)c2cc1C#N | -8 | -7 | 2 | 22 | -5 | -1 | .
CCC1=Nc2cc(C(=O)NCC3CCCO3)ccc2Sc2ccc(Br)cc21 (stereo unspecified) | 17 | 29 | 55* | 21 | -59 | 0 | -22%
COc1ccc(C2CC(c3ccccc3)=NN2C(=S)Nc2ccccc2)cc1 (stereo unspecified) | 5 | 1 | -2 | 59 | 7 | -3 | .
CN1CCN(c2ccc([N+](=O)[O-])cc2C(=O)N2CCOCC2)CC1 | -1 | -9 | . | -7 | 1 | 6 | .
Cc1nc2cc3ccccc3cc2n1C | -6 | -33 | . | -2 | -8 | -2 | .
COc1ccc(-c2sc3ccccc3c2-c2ccc(OCCN3CCCCC3)cc2)cc1 | -11 | -20 | 59* | -12 | . | 15 | -4%
Cc1ccc(C(=O)NNC(=O)Cc2nc3nc(C)cc(C)n3n2)cc1 | . | -2 | -4 | -14 | 8 | 6 | .
COC(=O)C(CC#Cc1ccc2c(c1)[C@]1(C(=O)N2)[C@H](c2ccc(OCCO)cc2)N2[C@H](c3ccccc3)[C@H](c3ccccc3)OC(=O)[C@H]2[C@@H]1C(=O)N1CCN(c2ncccn2)CC1)C(=O)OC | . | -22 | 76* | . | . | . | 3%
Cc1ccc(Nc2nc(N)c([N+](=O)[O-])c(NCc3ccccc3)n2)cc1 | -3 | 15 | -7 | -1 | 19 | 14 | .
Cc1cc(C)cc(OCC(=O)OCC(=O)Nc2cc(S(=O)(=O)N3CCOCC3)ccc2C)c1 | -6 | -1 | 66* | 8 | . | 1 | -12%
O=c1cc(-c2ccccc2)oc2ccc3ccccc3c12 | 68* | 91* | 81* | 63 | . | -6 | 13%
CCOc1ccc(/C=C2\CCc3ccccc3C2=O)cc1 | 35 | -24 | 70* | -60 | -170 | 5 | -7%
SMILES | EBV LMP1 NFkB | PAX8 reporter | EWS-Fli block | Shn3 inh set2 | aSyn UTR inh | FN deposit inh | DNA binding
C[C@H](CO)N1C[C@H](C)[C@@H](CN(C)CC2CC2)Oc2ccc(NS(C)(=O)=O)cc2CC1=O | . | -16 | 1 | . | . | . | .
CCCCNC(=O)C(c1ccc(OCC(=O)OC)c(C(=O)OC)c1)N(CCOC)C(=O)CCCCCN1C(=O)NC(c2ccc(-c3ccccc3)cc2)C(C(=O)OCc2ccccc2)=C1C (stereo unspecified) | . | 37 | 59* | . | 8 | 21 | -4%
O=C1C(=O)N(CCS(=O)(=O)c2ccccc2)c2ccc(Cl)cc21 | -5 | 20 | 57* | -7 | -27 | 6 | -9%
Cc1ccc(S(=O)c2snnc2C)cc1 (stereo unspecified) | -1 | -19 | 20 | -3 | -66 | 4 | .
COC(=O)c1cccc(NC(=O)NC(=O)c2ccccc2Cl)c1 | 37 | 30 | 86* | 23 | 95* | -7 | -13%
Cc1cc(C)cc(C(=O)NC(=S)Nc2ccc(Cc3ccncc3)cc2)c1 | -5 | 8 | 66* | 7 | 7 | . | -4%
N#C[C@H]1N[C@H](CO)[C@H]1c1ccc(C#Cc2ccccc2F)cc1 | . | -30 | 53* | . | . | 8 | 4%
O=C1c2ccccc2C(=O)N1CCCCN(C(=O)c1ccc([N+](=O)[O-])cc1)c1ccc(Cl)cc1 | 6 | . | . | 49 | 14 | 3 | .
C[C@@H]1CCCCO[C@H](CN(C)S(=O)(=O)c2ccccc2)[C@@H](C)CN([C@@H](C)CO)C(=O)c2cc(NC(=O)C3CCCCC3)ccc2O1 | . | 29 | 2 | . | . | 7 | .
O=C(NCc1ccccn1)c1ccc(CNS(=O)(=O)c2cccc(Cl)c2)cc1 | 3 | 11 | 58* | 11 | -19 | . | -15%
CCCCc1c(Cc2ccccc2)ncn1CCc1ccccc1OC | . | 62* | 55* | . | . | 10 | -13%
Cc1noc(C)c1C(=O)Nc1sccc1C(N)=O | -6 | -7 | 76* | -19 | . | -13 | -21%
COc1ccc(S(=O)(=O)N2CCCc3nc(-c4ccc(F)cc4)ccc32)cc1 | . | 21 | 60* | . | . | 7 | 4%
CN(C)C(=S)N=Nc1[nH]c2ccccc2c1O | . | -78 | 61* | . | -38 | 1 | -7%
NC(=O)CC(NC(=O)Cc1cccc2ccccc12)c1ccc(NCc2ccccc2)c([N+](=O)[O-])c1 (stereo unspecified) | -1 | 0 | -13 | -7 | 25 | -1 | .
CCNC(=O)[C@@H]1[C@@H](CO)[C@@H]2Cn3c(ccc(C4=CCCCC4)c3=O)[C@H]1N2CC | . | . | . | . | . | . | -15%
c1ccc(Nc2ncnc3sccc23)cc1 | -1 | -41 | -13 | -11 | -17 | 5 | .
COCCOC(=O)N1C(=O)[C@@]2(c3cc(C#CCC(C(=O)OC)C(=O)OC)ccc31)[C@H](c1ccccc1OCCO)N1[C@H](c3ccccc3)[C@H](c3ccccc3)OC(=O)[C@H]1[C@@H]2C(=O)N1CCN(c2ncccn2)CC1 | . | 14 | 61* | . | . | . | 1%
